From ChEMBL document CHEMBL3862000, “Tetrahydroindazole derivatives as potent and peripherally selective cannabinoid-1 (CB1) receptor inverse agonists” (Bioorg Med Chem Lett, 2016)

Assays:
[1] = Drug uptake in C57bl/6j mouse plasma at 20 mg/kg, po measured at 2 hrs post dose by LC/MS analysis; type: ADME, organism-based
Method in brief: (§1)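 Male mice dosed orally. Plasma taken by retro-orbital bleed at 1 h and 2 h or 1 h and 4 h. Whole brain minus cerebellum removed at 2 h or 4 h, weighed wet, frozen, then homogenized in saline. Compound measured by LC/MS; LOQ 5 ng/ml. B/P ratio is brain over plasma concentration.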

[2] = Ratio of drug level in C57bl/6j mouse brain to plasma at 20 mg/kg, po; type: ADME, organism-based; details: read-out: BPR; method in brief: as §1
[3] = Drug uptake in C57bl/6j mouse brain without cerebellum at 20 mg/kg, po measured at 2 hrs post dose by LC/MS analysis; type: ADME, organism-based; details: for Drug uptake: in vivo, 2 h; method in brief: as §1
[4] = target: Cannabinoid receptor 2 (Homo sapiens, UniProt P34972); experiment: Inverse agonist activity at human cannabinoid receptor 2 expressed in HEK293 cells assessed as increase in forskolin-induced cAMP production preincubated with cells followed by forskolin stimulation measured after 30 mins in presence of D2-labeled cAMP and Eu3+-TBP-NHS cryptate by HTRF assay; type: functional, cell-based
Chain of Cannabinoid receptor 2 (P34972 whole entry): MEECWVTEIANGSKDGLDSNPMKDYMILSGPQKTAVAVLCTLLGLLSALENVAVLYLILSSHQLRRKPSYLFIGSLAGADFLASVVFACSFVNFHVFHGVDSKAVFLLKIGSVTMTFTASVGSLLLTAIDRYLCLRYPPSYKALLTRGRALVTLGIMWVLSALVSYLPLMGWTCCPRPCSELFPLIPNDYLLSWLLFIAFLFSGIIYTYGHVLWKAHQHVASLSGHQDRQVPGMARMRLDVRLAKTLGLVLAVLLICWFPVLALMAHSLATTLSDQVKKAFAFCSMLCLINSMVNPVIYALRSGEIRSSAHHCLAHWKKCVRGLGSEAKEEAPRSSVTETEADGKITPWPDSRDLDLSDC

[5] = target: Cannabinoid receptor 1 (Homo sapiens, UniProt P21554); experiment: Inverse agonist activity at human cannabinoid receptor 1 expressed in HEK293 cells assessed as increase in forskolin-induced cAMP production preincubated with cells followed by forskolin stimulation measured after 30 mins in presence of D2-labeled cAMP and Eu3+-TBP-NHS cryptate by HTRF assay; type: functional, cell-based
Chain of Cannabinoid receptor 1 (P21554 whole entry): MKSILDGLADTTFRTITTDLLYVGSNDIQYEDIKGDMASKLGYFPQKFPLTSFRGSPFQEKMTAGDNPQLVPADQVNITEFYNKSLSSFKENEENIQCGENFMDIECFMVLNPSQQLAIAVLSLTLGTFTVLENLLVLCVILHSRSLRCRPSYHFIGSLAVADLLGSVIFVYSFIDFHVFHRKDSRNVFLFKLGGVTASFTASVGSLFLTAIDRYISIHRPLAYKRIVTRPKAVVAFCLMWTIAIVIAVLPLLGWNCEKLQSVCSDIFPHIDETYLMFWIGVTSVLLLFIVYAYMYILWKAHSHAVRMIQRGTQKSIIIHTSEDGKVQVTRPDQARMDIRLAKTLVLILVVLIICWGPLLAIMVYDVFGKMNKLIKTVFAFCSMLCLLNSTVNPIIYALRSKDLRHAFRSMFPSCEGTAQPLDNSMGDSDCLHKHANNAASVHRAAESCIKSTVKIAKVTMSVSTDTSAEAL

[6] = tested on: Mus musculus; experiment: Toxicity in diet-induced obese mouse model assessed as effect on body weight at 30 mg/kg, po qd for 3 weeks measured on day 19 up to 120 mins post glucose challenge; type: organism-based; details: in vivo
[7] = tested on: Mus musculus; experiment: Toxicity in diet-induced obese mouse model assessed as effect on food intake at 30 mg/kg, po qd for 3 weeks measured on day 19 up to 120 mins post glucose challenge; type: organism-based; details: in vivo
[8] = Ratio of drug level in diet-induced obese mouse brain to plasma at 30 mg/kg, po qd for 3 weeks measured 2 hrs post last dose on day 23; type: ADME, organism-based; details: read-out: BPR
Method in brief: (§2)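 Dosing ran daily, oral, in 10% PEG400 + 10% solutol at 5 mL/kg, […], run alongside the efficacy study. Plasma and brain compound levels measured 2 h after the last dose; B/P ratio is brain over plasma concentration.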

[9] = tested on: Rattus norvegicus; experiment: Toxicity in Sprague-Dawley rat assessed as CNS-mediated behavior at 30 mg/kg, po by measuring stereotypic activity after 15 mins measured up to 2 hrs; type: organism-based; details: in vivo
Method in brief: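 Rats given vehicle (10% PEG400 and 10% solutol) or compound orally. Stereotypic activity recorded automatically from 15 min post-dose for a total of 2 h.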

[10] = Drug uptake in diet-induced obese mouse brain at 30 mg/kg, po qd for 3 weeks measured 2 hrs post last dose on day 23; type: ADME, organism-based; details: in vivo; method in brief: as §2
[11] = Drug uptake in diet-induced obese mouse plasma at 30 mg/kg, po qd for 3 weeks measured 2 hrs post last dose on day 23; type: ADME, organism-based; method in brief: as §2
[12] = tested on: Mus musculus; experiment: Antiobesity activity in diet-induced obese mouse model assessed as fasting plasma glucose AUC (0 to 120 mins) at 30 mg/kg, po qd for 3 weeks measured on day 19 post glucose challenge by OGTT (reference value: 29890.50 +/- 2516.45 mg/dL.min); type: functional, organism-based; set-up: dose 30 mg/kg, time < 2 hr
[13] = Drug uptake in C57bl/6j mouse plasma at 20 mg/kg, po measured at 4 hr post dose by LC/MS analysis; type: ADME, organism-based
Method in brief: (§3)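 Male C57bl/6j mice given a single oral dose of 20 mg/kg. Plasma drawn by retro-orbital bleed at 1 h and 4 h. Whole brain minus cerebellum taken at 4 h, wet-weighed, frozen, then homogenized in saline. Compound levels in plasma and brain measured by LC/MS (LOQ 5 ng/ml). Brain/plasma ratio taken from the two concentrations.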

[14] = Drug uptake in C57bl/6j mouse brain without cerebellum at 20 mg/kg, po measured at 4 hr post dose by LC/MS analysis; type: ADME, organism-based; details: in vivo; method in brief: as §3

Row | concentration at 2 h [1] | Kp [2] | Drug uptake [3] | EC50 [4] | EC50 [5] | Kp at 2 h [8] | Drug uptake [10] | concentration at 2 h [11] | Compound | Activity [6] | Activity [7] | Activity [9] | AUC [12] | concentration at 4 h [13] | Drug uptake [14] | concentration at 2 h ([3]; C57BL/6J, brain without cerebellum, read-out: Drug uptake)
1 | 830 nM | 0.16 | 0.13 nmol/g | 743 nM | 7 nM | – | – | – | C[C@@H](NC(=O)c1nn(-c2ccc(Cl)cc2Cl)c2c1CCCC/C2=C\c1ccc(Cl)cc1)c1ccccn1 | – | – | – | – | – | – | –
2 | 1620 nM | 0.05 | 0.07 nmol/g | 2000 nM | 35 nM | 0.037 | 0.25 nmol/g | 6620 nM | C[C@@H](NC(=O)c1nn(-c2ccc(Cl)c(Cl)c2)c2c1CCCC/C2=C\c1ccc(F)cc1)c1ccccn1 | Non-Toxic | Non-Toxic | Non-Toxic | 3.67e+06 ng·h/mL | – | – | –
3 | – | 0.09 | – | > 10000 nM | 34 nM | – | – | – | O=C(NC1CCN(c2ccccn2)CC1)c1nn(-c2ccc(Cl)cc2Cl)c2c1CCC/C2=C\c1ccc(Cl)cc1 | – | – | – | – | 450 nM | 0.04 nmol/g | –
4 | 1520 nM | 0.02 | 0.035 nmol/g | > 11000 nM | 12 nM | – | – | – | O=C(NC1CCN(c2ccccn2)CC1)c1nn(-c2ccc(Cl)cc2Cl)c2c1CCC/C2=C\c1ccc(F)cc1 | – | – | – | – | – | – | –
5 | 380 nM | 0.48 | 0.16 nmol/g | 560 nM | 4 nM | – | – | – | C[C@@H](NC(=O)c1nn(-c2ccc(Cl)cc2Cl)c2c1CCCC/C2=C\c1ccc(Cl)cn1)c1ccccn1 | – | – | – | – | – | – | –
6 | – | 0.11 | – | > 10000 nM | 18 nM | – | – | – | C[C@@H](NC(=O)c1nn(-c2ccc(C(F)(F)F)cc2Cl)c2c1CCC/C2=C\c1ccc(Cl)s1)c1ccccn1 | – | – | – | – | 460 nM | 0.051 nmol/g | –
7 | 2030 nM | 0.03 | 0.05 nmol/g | > 10000 nM | 28 nM | – | – | – | O=C(NC1CCN(c2ccccn2)CC1)c1nn(-c2ccc(Cl)cc2Cl)c2c1CCCC/C2=C\c1ccc(F)cc1 | – | – | – | – | – | – | –
8 | 3720 nM | 0.26 | 0.97 nmol/g | > 10000 nM | 127 nM | – | – | – | C[C@@H](NC(=O)c1nn(-c2ccc(Cl)cc2)c2c1CCC/C2=C\c1ccc(Cl)cc1)c1ccccn1 | – | – | – | – | – | – | –
9 | 4760 nM | 0.01 | 0.05 nmol/g | > 10000 nM | 56 nM | – | – | – | C[C@@H](NC(=O)c1nn(-c2ccc(Cl)c(Cl)c2)c2c1CCCC/C2=C\c1ccc(C(F)(F)F)cc1)c1ccccn1 | – | – | – | – | – | – | –
10 | 3630 nM | 0.15 | 0.56 nmol/g | 9410 nM | 2 nM | – | – | – | C[C@@H](NC(=O)c1nn(-c2ccc(Cl)cc2Cl)c2c1CCCC/C2=C\c1ccc(Cl)s1)c1ccccn1 | – | – | – | – | – | – | –
11 | – | 0.82 | – | 1610 nM | 7 nM | – | – | – | O=C(NC1(c2ccccn2)CC1)c1nn(-c2ccc(Cl)cc2)c2c1CCC/C2=C\c1ccc(Cl)cc1 | – | – | – | – | 1610 nM | 1.28 nmol/g | –
12 | 2470 nM | 0.41 | 1.02 nmol/g | > 10000 nM | 28 nM | – | – | – | C[C@@H](NC(=O)c1nn(-c2ccc(Cl)cc2)c2c1CCCC/C2=C\c1ccc(F)cc1)c1ccccn1 | – | – | – | – | – | – | –
13 | 2960 nM | 0.08 | 0.24 nmol/g | 3820 nM | 35 nM | – | – | – | C[C@@H](NC(=O)c1nn(-c2ccc(Cl)cc2Cl)c2c1CCC/C2=C\c1ccc(Cl)s1)c1ccccn1 | – | – | – | – | – | – | –
14 | 1560 nM | 0.92 | 1.39 nmol/g | > 10000 nM | 4 nM | – | – | – | C[C@@H](NC(=O)c1nn(-c2ccc(Cl)cc2Cl)c2c1CCC/C2=C\c1ccc(F)cc1)c1ccccn1 | – | – | – | – | – | – | –

Row | Compound | concentration at 2 h [1] | Kp [2] | Drug uptake [3] | EC50 [4] | EC50 [5] | Kp at 2 h [8] | Drug uptake [10] | concentration at 2 h [11] | Activity [6] | Activity [7] | Activity [9] | AUC [12] | concentration at 4 h [13] | Drug uptake [14] | concentration at 2 h ([3]; C57BL/6J, brain without cerebellum, read-out: Drug uptake)
15 | C[C@@H](NC(=O)c1nn(-c2ccc(Cl)cc2Cl)c2c1CCCC/C2=C\c1ccc(F)cc1)c1ccccc1 | 1290 nM | – | – | 5590 nM | 6 nM | – | – | – | – | – | – | – | – | – | < 5 ng/mL
16 | C[C@@H](NC(=O)c1nn(-c2ccc(Cl)c(Cl)c2)c2c1CCCC/C2=C\c1ccc(Cl)cc1)c1ccccn1 | 2400 nM | 0.02 | 0.05 nmol/g | > 10000 nM | 37 nM | – | – | – | – | – | – | – | – | – | –
17 | C[C@@H](NC(=O)c1nn(-c2ccc(C(F)(F)F)cc2Cl)c2c1CCCC/C2=C\c1ccc(Cl)s1)c1ccccn1 | – | 0.28 | – | > 10000 nM | 8 nM | – | – | – | – | – | – | – | 640 nM | 0.17 nmol/g | –
18 | O=C(NC1(c2ccccn2)CC1)c1nn(-c2ccc(Cl)c(Cl)c2)c2c1CCCC/C2=C\c1ccc(F)cc1 | 2410 nM | 0.05 | 0.11 nmol/g | 807 nM | 13 nM | – | – | – | – | – | – | – | – | – | –
19 | C[C@@H](NC(=O)c1nn(-c2ccc(Cl)c(Cl)c2)c2c1CCC/C2=C\c1ccc(Cl)s1)c1ccccn1 | – | 0.03 | – | > 10000 nM | 37 nM | – | – | – | – | – | – | – | 3180 nM | 0.1 nmol/g | –
20 | C[C@@H](NC(=O)c1nn(-c2ccc(Cl)cc2Cl)c2c1CCC/C2=C\c1ccc(Cl)cc1)c1ccccn1 | – | 0.2 | – | 854 nM | 30 nM | – | – | – | – | – | – | – | 1600 nM | 0.32 nmol/g | –
21 | O=C(NC1(c2ccccn2)CC1)c1nn(-c2ccc(C(F)(F)F)cc2Cl)c2c1CCCC/C2=C\c1ccc(Cl)s1 | – | 0.24 | – | > 10000 nM | 8 nM | – | – | – | – | – | – | – | 1540 nM | 0.36 nmol/g | –
22 | C[C@@H](NC(=O)c1nn(-c2ccc(Cl)cc2)c2c1CCC/C2=C\c1ccc(Cl)cn1)c1ccccn1 | 2930 nM | 0.65 | 1.91 nmol/g | > 10000 nM | 22 nM | – | – | – | – | – | – | – | – | – | –
23 | O=C(NC1(c2ccccn2)CC1)c1nn(-c2ccc(C(F)(F)F)cc2Cl)c2c1CCC/C2=C\c1ccc(Cl)s1 | – | 0.14 | – | > 10000 nM | 11 nM | – | – | – | – | – | – | – | 4630 nM | 0.64 nmol/g | –
